Assay outcomes deposited in PubChem by Broad Institute.
SR-BI uptake up: SR-BI HDL lipid transfer activation. hit rate 0.096% among 320,000. activation, % at 12.5 µM. AID 504775. CHO ldlA[mSR-BI] cells, DiI-HDL uptake fluorescence, 3 h; 100 = double the neutral-control signal;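 active means mean replicate activation of at least 60% and every replicate at or above 60%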;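 further: 0% = median plate neutral-control signal and 100% = twice that signal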
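System: CHO ldlA[mSR-BI] cells / Medium: HEPES-buffered (25 mM, pH 7.4) F12 plus 0.5% BSA / Probe or stimulus: labelled HDL, 10 µg/mL / Doses: single compound concentration, delivered by pin transfer / Schedule: 3 h, 37 °C / Measured by: DiI fluorescence, bottom read / Measure: cell-associated DiI fluorescence as measure of HDL uptake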
CAL PDZ FP-1: inhibitors of human CAL PDZ peptide binding. Q9HD26. purified CAL PDZ, TMR-peptide fluorescence polarization, 1 h. inhibition, % at 24.9 µM. hit rate 0.92% among 300,000;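 active means mean inhibition of at least 30% with at least half of replicates also reaching 30%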;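 further: 0% = DMSO neutral control and 100% = excess unlabeled competitor peptide PRC23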
dFosB act-1: mouse delta FosB homodimer activation | P13346 | purified delta FosB, TAMRA-CDK5 oligo fluorescence polarization; percent of positive-control signal above neutral wells | activation, % at 25 µM | hit rate 0.99% among 340,000 | AID 493131;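 active means mean activation above about 17%, with every replicate also reaching it, limit read from the data, passing the limit was not always enough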
Target sequence (P13346 whole entry, looked up): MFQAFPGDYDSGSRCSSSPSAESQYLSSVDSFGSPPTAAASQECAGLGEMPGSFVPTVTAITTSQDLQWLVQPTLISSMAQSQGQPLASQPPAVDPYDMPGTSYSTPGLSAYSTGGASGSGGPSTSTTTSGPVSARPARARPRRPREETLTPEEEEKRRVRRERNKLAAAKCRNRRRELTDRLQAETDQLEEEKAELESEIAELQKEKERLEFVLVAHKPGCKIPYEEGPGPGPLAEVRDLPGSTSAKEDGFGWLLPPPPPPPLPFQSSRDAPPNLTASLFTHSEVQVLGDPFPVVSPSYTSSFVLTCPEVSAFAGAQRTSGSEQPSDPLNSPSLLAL
SR-BI HDL uptake: inhibitors of mouse SR-BI mediated HDL lipid uptake; ldlA[mSR-BI] CHO cells, DiI-HDL uptake fluorescence, 3 h; inhibition, % at 12.5 µM; hit rate 0.96% among 320,000; AID 488896;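 active means mean replicate inhibition of at least 70% and a set share of replicates each scoring 70 or more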;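 further: 0% = median of neutral control wells and 100% = median of positive control wells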
CAL PDZ FP-2: blocks peptide binding to human CAL PDZ domain; inhibition, % at 20 µM; hit rate 0.02% among 330,000; Q9HD26; purified CAL PDZ, TMR-peptide fluorescence polarization, 1 h;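 active means highest replicate inhibition of at least 40%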;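 further: plate controls were DMSO neutral control wells for no effect and unlabeled competitor peptide control wells for full effect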
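Test system: tagged CAL PDZ domain / Buffer or medium: sodium phosphate/NaCl buffer pH 7.4 with TCEP, IgG, Thesit / Reagent: TMR-labelled reporter peptide T*-PRC34 bound in PDZ groove / Compound dosing: single point, 20 µM / Schedule: 1 h incubation at room temperature before polarization reading / Technique: fluorescence polarization (mP) / Benchmarks: unlabelled peptide, DMSO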
dFosB act-2: delta FosB (mouse) homodimer activation | activation, % at 24.9 µM | AID 588690 | 2,400 tested, under 10 active | shares compounds with dFosB act-1 | purified delta FosB, TAMRA-CDK5 oligo fluorescence polarization; normalised: neutral wells 0, positive control 100;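 active means highest replicate activation at or above 34% and every replicate reaching that threshold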;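 further: higher polarization means more probe DNA bound by delta FosB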
Active calls of the source: *; ? = inconclusive; / = no result given; ! = a repeat was not active. Compounds with a hit are over-represented: about 2.8% of the library has one in this group of screens.

SMILES	SR-BI uptake up	CAL PDZ FP-1	dFosB act-1	SR-BI HDL uptake	CAL PDZ FP-2	dFosB act-2
Cc1cc(/C=N/NC(=O)c2ccccc2F)c(C)n1-c1ccccc1	-13.3	0.7	-22.3	13.3	-0.4	/
Cc1sc2nc(CN3CCCC3)nc(N3CCN(S(=O)(=O)c4cccs4)CC3)c2c1C	-6.0	-2.5	42.2*	6.0	-2.2	?
Cn1c(=O)c2nc(Cl)c(-c3ccccc3)nc2n(C)c1=O	12.5	-1.8	-4.0	-12.5	-1.3	/
COc1ccc(/C=N/NC(=O)c2ccc(NC(C)=O)cc2)cc1COc1ccc(F)cc1F	-2.8	-3.8	68.0*	2.8	-1.1	-0.3
Cc1ccccc1/C=N/Nc1ccnc2cc(Cl)ccc12	-25.0	-3.0	38.4*	24.9	-1.9	1.5
CO/N=C/C(C#N)=C/c1ccc(OC)cc1	-23.1	-2.7	-3.6	23.1	0.0	/
NS(=O)(=O)c1ccc(NC(=O)c2cccc(N3C(=O)c4ccccc4C3=O)c2)cc1	-13.9	19.7	111.3*	13.9	1.9	5.4
Cc1ccc(-c2nc3cc(NC(=O)C(C)C)ccc3o2)cc1	-20.7	1.3	-4.0	20.7	-1.8	/
NC(=O)c1nsc(C(=O)N(c2ccccc2)C(C(=O)NC2CCCCC2)c2ccc(O)cc2)c1N (stereo not drawn)	15.8	-4.0	19.2*	-15.8	0.1	4.4
O=C(Nc1ccc2c(c1)CCC2)c1cc(S(=O)(=O)N2CCN(c3ccccc3)CC2)ccc1Cl	-7.7	-5.8	24.2*	7.7	-0.7	2.7
COc1ccc(NC(=O)Cn2nnc(C(=O)NCc3ccccc3)c2N)cc1Cl	-20.4	-6.4	14.4	20.4	0.7	/
Cc1ccc(NC(=O)Cn2nnc(C(=O)NCCc3ccccc3)c2N)c(C)c1	22.1	-3.1	28.8*	-22.1	-1.3	-10.0
COCCCNC(=O)/C(C#N)=C/c1c(N2CCN(c3ccccc3)CC2)nc2ccccn2c1=O	30.1	-0.1	-12.4	-30.1	-0.4	/
CN(C)CCNc1ncnc2c1sc1nc(N3CCCC3)c3c(c12)CC(C)(C)OC3	-18.2	/	?	18.2	0.1	/
Cc1ccc(-n2nc3c(=O)n(CC(=O)NCc4ccccc4)nc(C)c3c2C)cc1	6.8	-4.1	20.8*	-6.8	-0.1	-0.4
O=C(NCc1cccnc1)c1ccc(S(=O)(=O)N2CCCCCC2)cc1	-12.8	9.0	-1.3	12.8	-1.9	/
Cc1ccc(NC(=O)CSc2nnnn2-c2ccc3c(c2)OCO3)cc1C	17.0	2.9	40.4*	-17.0	-1.6	0.1
CC(C)(CNC(=O)C1CCN(S(=O)(=O)c2cc([N+](=O)[O-])ccc2Cl)CC1)N1CCOCC1	0.8	-3.3	-5.1	-0.8	-2.1	/
CC(SC(C)C(=O)NN=Cc1cccc(F)c1)C(=O)NN=Cc1cccc(F)c1 (stereo not drawn)	-12.9	/	28.0*	12.9	-1.0	0.6
COCC(C)NC(=O)CSc1nc2cc(S(=O)(=O)N3CCCCC3)ccc2o1 (stereo not drawn)	-18.9	-5.5	-2.2	18.9	0.0	/
O=C(COC(=O)/C=C/c1cc(Br)ccc1F)Nc1ccc2[nH]c(=O)[nH]c2c1	-3.3	3.4	41.2*	3.3	-3.0	1.3
COc1ccc(-n2c(SCC(=O)N3CCc4ccccc43)nnc2-c2c[nH]c3ccccc23)cc1	-2.2	/	49.3*	2.2	0.3	2.7
CCOC(=O)c1c(C)[nH]c(C(=O)OCC(=O)Nc2cc(C)ccc2OC)c1C	-30.6	-2.4	23.2*	30.6	/	-0.3
O=C(Nc1ccon1)Nc1cc(Cl)ccc1Cl	2.1	/	1.5	-2.1	-1.8	/
CC(=O)NC(=S)Nc1ccc(NC(=S)NC(=O)c2cccs2)cc1	-3.8	-8.1	37.0*	3.8	-0.8	2.6
SMILES	SR-BI uptake up	CAL PDZ FP-1	dFosB act-1	SR-BI HDL uptake	CAL PDZ FP-2	dFosB act-2
CCCCNC(=O)c1nn2c(C(F)(F)F)cc(-c3ccccc3)nc2c1Br	-25.4	2.2	-5.9	25.4	-0.7	/
Cc1cc2nc(-c3ccc(SCC(=O)Nc4nccs4)nc3)[nH]c2cc1C	-7.9	-2.6	58.0*	7.9	-1.4	-1.6
O=C(Cn1ccc2cc(S(=O)(=O)N3CCCC3)ccc21)NCCc1ccccc1	22.0	-1.3	-3.8	-22.0	-3.0	/
O=c1c(O)c(-c2ccc(O)cc2)oc2cc(O)cc(O)c12	-23.3	-1.0	6.4	23.3	-0.5	/
CC(=O)c1ccc(N2CCN(C(=O)/C=C/c3ccc4ccccc4n3)CC2)cc1	-2.8	/	40.3*	2.8	-3.0	3.1
N#Cc1c(N)nc(SCC(=O)NCCc2ccccc2)c(C#N)c1-c1cccs1	19.4	-1.8	35.9*	-19.4	0.0	-0.2
N/C(CC(=O)Nc1ccc(F)c(Cl)c1)=N\OC(=O)c1cccs1	15.1	-1.6	23.2*	-15.1	-1.2	0.9
CCOC(=O)c1cccc(NC(=O)Cn2c(CC(=O)NC)nc3ccccc32)c1	-6.5	/	40.6*	6.5	-0.8	0.6
COc1ccc(-c2cc(C(=O)Nc3cc(C)nn3-c3ccccc3)no2)cc1	-18.2	-4.3	22.6*	18.2	1.4	-2.7
CCOc1ccc2nc(NC(=O)CC3Oc4ccccc4NC3=O)sc2c1 (stereo not drawn)	/	-1.4	28.7*	/	-3.0	2.7
O=C(Nc1nc(-c2ccc3ccccc3c2)cs1)c1ccc(N2C(=O)CCC2=O)cc1	-38.7	-9.9	44.7*	38.7	-1.9	-2.1
COc1ccc(Cl)cc1NC(=O)Cn1nnc(C(=O)NCCc2ccc(OC)c(OC)c2)c1N	-68.9	-1.7	38.3*	68.9	-1.5	5.7
OC(CNCC1COc2ccccc2O1)COc1ccccc1F (stereo not drawn)	/	/	0.0	/	-1.3	/
Cn1c2ccccc2c2cc(C(=O)OCC(=O)N3CC(=O)Nc4ccccc43)sc21	-47.5	-0.6	38.5*	47.5	-0.5	3.3
COc1cc2c(cc1OC)C(c1cc3cc4c(cc3[nH]c1=O)OCO4)N(C(=O)C1CC1)CC2 (stereo not drawn)	3.2	-0.8	3.8	-3.2	-1.5	/
COc1ccc(NC(=O)CCNS(=O)(=O)c2cccc3nonc23)c(OC)c1	0.4	0.8	-0.3	-0.4	-2.3	/
CC(=O)Nc1cccc(NC(=O)/C=C/c2ccc(S(=O)(=O)N3CCOCC3)cc2)c1	-57.0	/	-9.0	57.0	-0.6	/
C/C(=N\NC(=O)c1nnn(-c2nonc2N)c1-c1ccc2c(c1)OCO2)c1ccccc1	10.4	1.8	3.3	-10.4	1.3	/
CCOc1ccccc1NC(=O)c1ccccc1-c1ccccc1	-25.7	1.6	-5.2	25.7	0.1	/
Cc1cc(OCC(=O)N2CCN(c3cccc(Cl)c3)CC2)c2c(C)c(C)c(=O)oc2c1	21.3	-0.3	39.2*	-21.3	0.2	0.0
CC/C(=C(\c1ccccc1)c1ccc(OCCN(C)C)cc1)c1ccccc1	6.9	-5.7	23.7*!	-6.9	-0.6	-0.7
